The test system of test [1] is MCF7/6. The experiment in a line: Antiinvasive activity against human MCF7/6 cells assessed as decrease in occupying outer fibroblast-like and myoblast cell layers at 10 umol/L after 8 days by hematoxylin and eosin staining assay. Format: functional, cell-based. Summed up:
(§1)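 Precultured heart fragments from 9-day-old chick embryos (0.4 mm diameter) were paired with MCF-7/6 aggregates (0.2 mm). Pairs sat overnight at 37 °C on semi-solid agar, then spun 8 days in suspension (37 °C, 120 rpm, 10% CO₂) with compound added in DMSO. Runs were usually in duplicate; 10 µmol/L often single. 7 µm sections were scored histologically for invasion grade 0–IV, with alternate sections stained with 5D10 antibody.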

The test system of test [2] is MCF7/6. The experiment in a line: Antiinvasive activity against human MCF7/6 cells assessed as decrease in occupying outer fibroblast-like and myoblast cell layers at 0.01 umol/L after 8 days by hematoxylin and eosin staining assay. Format: functional, cell-based. Put shortly: as §1
Test [3] relates to MCF7/6. The experiment in a line: Antiinvasive activity against human MCF7/6 cells assessed as decrease in occupying outer fibroblast-like and myoblast cell layers at 0.1 umol/L after 8 days by hematoxylin and eosin staining assay. In kind it is functional, cell-based. Summed up: as §1
Test [4] can be described thus: Antiinvasive activity against human MCF7/6 cells assessed as minimum log concentration required to show activity after 8 days by hematoxylin and eosin staining-based chick heart invasion assay. More on the design: unit: log(µmol/L). In kind it is functional. Summed up:
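Confronting cultures were set up as chick heart fragments (9-day embryos) plus MCF-7/6 aggregates, 8 days at 37 °C. Compound was dosed in DMSO at 10, 1, 0.1 and 0.01 µmol/L, in duplicate, and grades were scored histologically. c_min is the lowest concentration where both repeats gave grade I or II; inconclusive cases were repeated. A single active repeat counted if all repeats at 10-fold higher were active. The value is reported as log c_min.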

For test [5], the system named is MCF7/6. The experiment in a line: Antiinvasive activity against human MCF7/6 cells assessed as decrease in occupying outer fibroblast-like and myoblast cell layers at 1 umol/L after 8 days by hematoxylin and eosin staining assay. In kind it is functional, cell-based. Summed up: as §1
In test [6] the test system is MCF7/6. The experiment in a line: Antiinvasive activity against human MCF7/6 cells assessed as precultured chick heart tissue fragment attachment without occupying heart tissue and outermost fibroblastic cell layers at 1 umol/L after 8 days by hematoxylin and eosin staining assay. Format: functional, cell-based. Put shortly: as §1
In test [7] the test system is MCF7/6. The experiment in a line: Antiinvasive activity against human MCF7/6 cells assessed as occupying less than half of original amount of chick precultured heart tissue fragment at 10 umol/L after 8 days by hematoxylin and eosin staining assay. Format: functional, cell-based. Summed up:
as §1

In test [8] the test system is MCF7/6. The experiment in a line: Antiinvasive activity against human MCF7/6 cells assessed as occupying less than half of original amount of heart tissue at 0.1 umol/L after 8 days by hematoxylin and eosin staining assay. Format: functional, cell-based. Put shortly:
as §1

Test [9] relates to MCF7/6. The experiment in a line: Antiinvasive activity against human MCF7/6 cells assessed as precultured chick heart tissue fragment attachment without occupying heart tissue and outermost fibroblastic cell layer at 10 umol/L after 8 days by hematoxylin and eosin staining assay. In kind it is functional, cell-based. Summed up:
as §1

Test [10] relates to MCF7/6. The experiment in a line: Antiinvasive activity against human MCF7/6 cells assessed as occupying less than half of original amount of heart tissue at 1 umol/L after 8 days by hematoxylin and eosin staining assay. Format: functional, cell-based. Summed up: as §1
For test [11], the system named is MCF7/6. The experiment in a line: Antiinvasive activity against human MCF7/6 cells assessed as occupying more than half of original amount of chick precultured heart tissue fragment at 10 umol/L after 8 days by hematoxylin and eosin staining assay. Format: functional, cell-based. Put shortly:
as §1

For test [12], the system named is MCF7/6. The experiment in a line: Antiinvasive activity against human MCF7/6 cells assessed as chick precultured heart tissue fragment attachment without occupying heart tissue and outermost fibroblastic cell layer at 0.1 umol/L after 8 days by hematoxylin and eosin staining assay. In kind it is functional, cell-based. Put shortly: as §1

Calls of active or inactive are those of the source. No cut-off for these calls is given here.

Regarding `COc1ccc(/C=C/c2ccc(F)cc2)cc1`, the result with MCF7/6 [1], with MCF7/6 [2] and in the test on MCF7/6 [3] was Active. Further, the logMEC in test [4] is -2.
Turning to `C(=C\c1ccccc1)/c1ccccc1`, the result in the test with MCF7/6 [5], in the test with MCF7/6 [6] and with MCF7/6 [3] was Active. The logMEC in [4] was -1. For the same molecule, the outcome in the test with MCF7/6 [7] was inactive.
Turning to `COc1cc(/C=C\c2ccc(F)cc2)cc(OC)c1OC`, the result in the test with MCF7/6 [8] and in the test with MCF7/6 [10] was inactive. The logMEC in test [4] was 1. The outcome in the test with MCF7/6 [9] was Active.
Take `COc1cc(/C=C/c2ccccc2)cc(OC)c1OC`: the result in the test with MCF7/6 [1] was Active. The logMEC in [4] is -1.
Consider `COc1cc(/C=C/c2ccc(F)cc2)cc(OC)c1OC`, for which, in the test with MCF7/6 [1], the result was Active. Also, in the test on MCF7/6 [8], the outcome was inactive. Moreover, the logMEC in [4] is 0.
As to `Fc1ccc(/C=C/c2ccc(F)cc2)cc1`, the result in the test with MCF7/6 [1], in the test on MCF7/6 [2] and with MCF7/6 [3] was Active. Moreover, the logMEC in test [4] is listed as -2.
For the molecule `Fc1ccc(/C=C\c2ccccc2)cc1`, the result in the test on MCF7/6 [2] was Active. The logMEC in [4] is -2.
In the case of `COc1ccc(/C=C/c2ccccc2)cc1`, the result with MCF7/6 [11] was inactive. Further, the outcome with MCF7/6 [12] and with MCF7/6 [3] was Active. Moreover, in [4], the logMEC was -1.
As to `Fc1ccc(/C=C/c2ccccc2)cc1`, in the test on MCF7/6 [5], the outcome was Active. Besides, the result in the test with MCF7/6 [8] was inactive.
`COc1cc(/C=C\c2ccccc2)cc(OC)c1OC`: the outcome with MCF7/6 [5], in the test on MCF7/6 [1], with MCF7/6 [6], in the test on MCF7/6 [2] and in the test on MCF7/6 [3] was Active. Also, the logMEC in [4] is -2.

These data come from ChEMBL document CHEMBL3108707, “Design, synthesis and structure-activity relationships of some novel, highly potent anti-invasive (E)- and (Z)-stilbenes” (2013).
